Variants at the floor of the assay were thinned out.
B1: tRNA (parent)
chain: GUUCCGUUGGCGUAAUGGUAACGCGUCUCCCUCCUAAGGAGAAGACUGCGGGUUCGAGUCCCGUACGGAACG

Variants of: B1
Test: yeast fitness relative to wild type (ratio to wild type); higher = fitter; tRNA-Arg(CCU), competitive growth, 37 C, YPD
Method in brief: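 Variants of the tRNA-Arg(CCU) gene, chemically synthesised with a 3% per-site mutation rate at 69 sites, were placed at the native genomic locus in Saccharomyces cerevisiae. The pooled strains were competed in YPD at 37°C for 24 hours in six parallel replicates. Gene amplicons from the start population and from each end population were read by 100-nucleotide paired-end sequencing. Darwinian fitness relative to wild type came from changes in genotype frequencies; genotypes needed ≥ 100 starting reads, and estimates < 0.5 were set to 0.5.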

Point of comparison: G17A C46G U54C, yeast fitness 0.562. Against it:
- G17A C30G A40G C60A — higher, 0.678
- G18A A21C C30U — lower, ≤ 0.5
- U16G A40U C62G — higher, 0.566
- G18C U35A A45C C62U — lower, 0.542
- G18C C24G C46A G56C G58A — lower, ≤ 0.5
- G18A C31A C60A — lower, ≤ 0.5
- G17C G41A — higher, 0.615
- G18A C34A — lower, ≤ 0.5
- G18C G50A C62A — lower, ≤ 0.5
- U19A A20C A21G C30G A43G C55G — lower, ≤ 0.5
- G18A A20U C34U A36G — lower, ≤ 0.5
- G17A A21G U28G C62G — lower, ≤ 0.5
- G18A C22U C24G — lower, ≤ 0.5
- G17A G25C A65U — higher, 0.625
- G18A U19C A43U U59A — lower, 0.538
- G17A C24G C33U A37U — lower, ≤ 0.5
- G18C U26A A45G C66G — lower, ≤ 0.5
- G18A C29A C49U — lower, ≤ 0.5
- G17A C29U C34A — lower, ≤ 0.5
- G18A U54C — higher, 0.646
- G18A A37U U47A C62U — lower, ≤ 0.5
- U19A A20U U53C — lower, ≤ 0.5
- G18A U26C — higher, 0.648
- G17A C31U U35C A57G — lower, 0.527
- G18C A65G — higher, 0.62
- G18A C22G C31U — higher, 0.682
- U16G C31G C55U C61A C66U — lower, ≤ 0.5
- G17A C49G — higher, 0.761
- G17A C49U — higher, 0.892
- G17A U32A — higher, 0.691
- U16C G56A G67C — lower, 0.514
- U16C G48A A70U — higher, 0.798
- G18A U47C C62A — lower, ≤ 0.5
- U16G A45U G50A A69C — higher, 0.631
- U16G U53C C61G — lower, ≤ 0.5
- G17C A43C G51A — lower, ≤ 0.5
- U16G C29G C46U G51C C55G — lower, ≤ 0.5
- G17A C24G C27G C62U G67A — lower, ≤ 0.5
- G18A C30U C60G — lower, ≤ 0.5
- G17C C24U C49U U59A — lower, 0.533
- G18C C31G G44C G48C C66U — lower, ≤ 0.5
- G17C U53A — higher, 0.583
- G18C C30G U32C A69U — lower, ≤ 0.5
- G18A U26G A42U A65G C66G G68A — lower, ≤ 0.5
- G18C C29U C34U — lower, ≤ 0.5
- U16C G17C G38C C46U G58C — higher, 0.64
- G18C G44A G63C A65C — lower, ≤ 0.5
- G17C C22G G52A — lower, ≤ 0.5
- G17A C46U U59A — higher, 0.584
- U16G C60A — higher, 0.606
- G18C C34U — lower, ≤ 0.5
- U16G C66U — higher, 0.875
- G18A C33G U53A — lower, ≤ 0.5
- G17A A70G — higher, 0.866
- G17A A70C — higher, 0.842
- G17A C31A G68C — lower, ≤ 0.5
- U16G C29G C49G A65U — lower, ≤ 0.5
- U16C G39C — higher, 0.696
- G17A A20G C27G A36C — higher, 0.609
- G17A A42G — higher, 0.732
- G17C A37U A69C — lower, ≤ 0.5
- G18C A21U U26C G51C — higher, 0.739
- G18C A42U G48C G68C A69U — lower, ≤ 0.5
- G18A C29U U35A A70U — lower, ≤ 0.5
- G17A C31A — higher, 0.706
- G17A C31G — higher, 0.85
- U16C G51A — higher, 0.633
- G17A U28G C62G — lower, ≤ 0.5
- U16G C62A — higher, 0.643
- G17C U35A C61U — lower, ≤ 0.5
- G17A C61G — higher, 0.573
- G17A C34U U47A G68C — lower, ≤ 0.5
- G18C C24G A45G C55G — higher, 0.693
- G18A A70C — higher, 0.74
- G18A A70G — higher, 0.646
- G18A G25C C49U — higher, 0.74
- U16G C30U C46G — lower, 0.541
- G17C C29U A37C A65C — lower, 0.555
- G18A A37G — lower, 0.547
- G17A U19A A21C G44C — lower, ≤ 0.5
- G17A U32C A37G A69C — lower, 0.5
- G17C C46G G68A — lower, ≤ 0.5

Source: the RNAGym collection of RNA variant scans (doi:10.1126/science.aae0568)
